Screens from PubChem BioAssay.
CHRM5 PAM – CHRM5 positive allosteric modulation. 0.3% of 360,000 active. activation, % at 3 µM. CHO-K1 hM5, Fluo-8 calcium, ACh EC20 PAM; 0% = ACh EC20, 100% = ACh EC100. P08912. AID 624038;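 active = activation above the run cutoff, the mean activation of all test compounds plus 3 SD, cut at about 18% in these data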
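system = human M5 receptor in CHO-K1 cells | reagent = EC20 acetylcholine as agonist stimulus | compound dosing = single-point, 3 µM nominal | incubation = Fluo-8 loading 80 min at 37 °C plus 30 min room temperature | detection = Fluo-8 calcium dye fluorescence, kinetic read | benchmarks = low control EC20 acetylcholine (0%), high control EC100 acetylcholine (100%)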
M4 antag – CHRM4 antagonism in calcium assay. P08173. 0.73% of 360,000 active. inhibition, % at 3 µM. AID 624125. CHO-hM4 cells, ACh EC80, Fluo-8 calcium fluorescence;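 active = inhibition above its plate's cutoff, the mean inhibition of sample wells plus 3 SD, cut at about 27% in these data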;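 also: 0% = acetylcholine EC80 with DMSO and 100% = DMSO without agonist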
Target sequence (P08173 whole entry, looked up): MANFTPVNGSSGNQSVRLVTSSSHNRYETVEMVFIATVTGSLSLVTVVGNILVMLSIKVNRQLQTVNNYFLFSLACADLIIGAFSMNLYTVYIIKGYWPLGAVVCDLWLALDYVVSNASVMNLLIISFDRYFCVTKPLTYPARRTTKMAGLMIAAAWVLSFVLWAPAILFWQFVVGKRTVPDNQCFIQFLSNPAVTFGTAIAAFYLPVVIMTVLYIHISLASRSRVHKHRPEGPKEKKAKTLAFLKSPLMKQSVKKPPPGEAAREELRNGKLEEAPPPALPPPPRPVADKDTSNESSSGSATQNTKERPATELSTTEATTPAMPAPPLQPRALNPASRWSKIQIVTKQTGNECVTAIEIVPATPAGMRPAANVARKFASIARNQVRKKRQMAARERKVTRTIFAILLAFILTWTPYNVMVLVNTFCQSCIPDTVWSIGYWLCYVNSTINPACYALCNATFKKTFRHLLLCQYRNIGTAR
CHRM4 agonist – CHRM4 agonism in calcium assay; 0.14% of 360,000 active; activation, % at 3 µM; CHO-K1 hM4/Gqi5, Fluo-8 calcium fluorescence; vehicle 0%, full acetylcholine response 100%; AID 624127;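 active = activation above the run mean over all test wells plus 3 SD, cut at about 32% in these data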;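 also: peak over basal fluorescence ratio per well then scaled between controls; 0% = DMSO wells and 100% = acetylcholine at EC100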
M5 ag – CHRM5 agonism in calcium assay | 0.19% of 360,000 active | CHO-K1 hM5 cells, Fluo-8 calcium fluorescence; 0% DMSO wells, 100% maximal acetylcholine response | activation, % at 3 µM | P08912;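 active = activation above the run's mean over test compounds plus 3 SD, cut at about 23% in these data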;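 also: signal is peak over basal fluorescence ratio across the kinetic read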
M4 PAM – potentiates acetylcholine response at human M4 receptor; CHO-K1 hM4/Gqi5, Fluo-8 calcium fluorescence, ACh EC20; 0% = ACh EC20, 100% = maximal ACh; P08173; AID 624126; activation, % at 3 µM; 0.4% of 360,000 active;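 active = activation above its plate's cutoff, the mean activation of sample wells plus 3 SD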
CHRM5 antagonist – antagonists of human muscarinic M5 receptor (CHRM5); P08912; CHO-hM5 cells, Fluo-8 calcium fluorescence, ACh EC80; inhibition, % at 3 µM; 0.59% of 360,000 active; AID 624040;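 active = inhibition above a per-plate cutoff, the mean of that plate's test compounds plus 3 SD, cut at about 27% in these data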;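 also: 0% = acetylcholine EC80 with DMSO and 100% = DMSO without agonist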
* = called active by the depositor; ! = not confirmed by another sample. Shown are actives, neighbours in structure and some others; about 1.9% of the full set was active somewhere.

SMILES	CHRM5 PAM	M4 antag	CHRM4 agonist	M5 ag	M4 PAM	CHRM5 antagonist
COc1ccc(-c2cc(-c3nc4ccccn4c3NCc3ccccc3)ccc2OC)cc1	-37.9	84.0*	25.9	-0.4	-15.9	48.2*
Nc1ncnc2c1ncn2C1CCCO1 (stereo not given)	-19.1	9.2	0.2	27.6*	-8.8	10.1
CN(C)CCOC(c1ccccc1)c1ccccc1	-18.4	32.0*!	0.7	-1.9	-17.7	34.7*
O=C(Nc1ccon1)c1ccc(OC2CCCC2)cc1	-9.0	38.2*	1.2	-0.2	-10.7	9.6
Cn1c(-c2ccc3c(c2)OCO3)cnc1NCc1cccc(Cl)c1	-19.7	32.3*	1.7	-6.7	-25.1	12.2
O=C(CSc1nnc(NC(=O)c2ccco2)s1)Nc1ccccc1F	2.1	-1.6	1.6	-7.6	24.5*	-5.8
C[C@@H]1CN([C@H](C)CO)S(=O)(=O)c2ccc(C3=CCCCC3)cc2O[C@H]1CN(C)C(=O)Cc1cccnc1	-0.8	-22.8	6.6	1.4	-1.4	-5.2
c1cc(-c2ccc(N3CCOCC3)cc2)n2cnnc2c1	3.3	-10.7	0.6	0.6	4.0	-4.9
Cn1ccnc1C1CCCCN1Cc1nc(Cc2cccc(C(F)(F)F)c2)no1 (stereo not given)	-15.5	38.6*	2.8	-11.3	-21.3	-4.7
c1cc(SC2CCCCC2)cc(-c2nc3cnccn3c2NC2CCCCC2)c1	7.4	9.4	1.6	6.2	0.1	8.3
Cc1c(C(=O)NCc2ccc3c(c2)OCCO3)sc(=O)n1Cc1ccccc1F	-4.7	-21.1	13.7	2.7	2.1	0.4
O=C(COc1ccccc1)NC1CCCCC1	-2.8	-0.1	0.7	-1.4	9.5	3.2
CC[C@H]1O[C@H](C)CC2=C1C(=O)OC(C)(C)O2	-1.1	-4.9	9.6	2.0	23.3*	2.0
CC(Sc1nc2ncc(Cl)cc2[nH]1)C(=O)Nc1ccccc1[N+](=O)[O-] (stereo not given)	-15.6	-15.7	0.5	-3.6	-1.6	4.1
COc1ccc(Cc2c(-c3ccccc3)nc3ccc(Br)cn23)c(C)c1	-3.0	-30.0	-0.1	-0.7	10.4	6.0
CC1CCCCN1CC(=O)Nc1ccc(N2CCCCCC2)cc1 (stereo not given)	-7.5	4.8	1.5	-11.7	-14.2	-3.3
CC(C)Cn1c(N)c(C(=O)COC(=O)CC23CC4CC(CC(C4)C2)C3)c(=O)n(C)c1=O	-12.7	36.7*	1.8	3.7	-6.5	19.2
c1ccc(-c2nc3ccccn3c2NCc2ccc3c(c2)OCO3)cc1	-20.8	-12.4	12.2	0.9	-11.1	11.1
Cc1ccc(Nc2c(-c3ccc(N4CCOCC4)cc3)nc3cnccn23)cc1	19.3*	10.2	0.0	7.0	11.3	-11.6
O=C(Nc1ccc(F)c(Cl)c1)c1cc(C2CCCN(C(=O)CCc3ccccc3)C2)on1 (stereo not given)	-2.4	7.8	7.6	-0.3	-2.1	0.8
CN(C)CCOC(c1ccccc1)c1ccccc1 (tested in a mixture with another compound)	-18.4	36.9*	0.9	-1.3	-16.5	52.6*
O=c1[nH]c(C2CCN(S(=O)(=O)c3ccc4c(c3)OCCO4)CC2)nc2c1nnn2Cc1ccc(F)cc1	-0.6	47.9*	-0.1	-1.2	-18.5	14.1
Cc1ccc(NC(=O)CSCc2nc3c(nnn3Cc3ccc(F)cc3)c(=O)[nH]2)c(C)c1	20.9*	-8.1	1.5	6.1	8.6	-13.6
CCc1ccc(C2CC(c3ccccc3)Nc3nc(N)nn32)cc1 (stereo not given)	-2.7	-6.8	1.2	2.1	7.4	1.5
CCOc1ccc(S(=O)(=O)Nc2ccc(C(=O)N3CC(C)OC(C)C3)cc2)cc1 (stereo not given)	-6.6	12.1	16.2	30.0*	-7.2	8.9
SMILES	CHRM5 PAM	M4 antag	CHRM4 agonist	M5 ag	M4 PAM	CHRM5 antagonist
COc1cccc(OC)c1OCCCCCCN1CCN(C)CC1	1.3	-6.8	1.2	-6.4	1.9	1.6
CC(C)[C@H](NC(=O)OC(C)(C)C)c1nnc(S(=O)(=O)Cc2c(F)cccc2Cl)o1	-2.8	43.2*	2.4	-1.8	-15.5	7.9
Cc1ccccc1Cc1c(C)nc2nc(SCC(=O)NCCCN3CCCC3)nn2c1C	-11.6	23.5	0.9	-7.7	-20.8	23.9
CC(C)N(CC#CCC(O)(c1ccccc1)c1ccccc1)C(C)C	-18.3	21.7	2.4	-7.0	-26.8	8.9
O=C1NC2c3ccccc3C(=O)N2c2c1cnn2-c1ccccc1 (stereo not given)	2.7	-4.4	1.8	-1.4	17.8*	-4.9
O=c1ccoc2ccccc12	0.0	-14.3	1.4	2.2	7.2	-3.4
COc1ccc(C2=CC(=O)CC(c3ccc(OC)cc3)C2)cc1 (stereo not given)	-14.3	-1.0	1.7	-7.3	-1.1	29.1*
Cc1cccc(C)c1Nc1cn[nH]c1	-0.6	3.1	-0.1	1.5	-5.6	-0.9
COc1ccccc1NC(=S)NC(=O)Cc1ccc(Cl)cc1	-6.8	1.1	4.4	5.0	-4.4	9.0
CC(=O)c1ccc(N2CCN(CC(O)COC(c3ccccc3)c3ccccc3)CC2)cc1 (stereo not given)	-15.4	40.5*	6.1	-7.5	-22.5	16.9
COc1ccc(CCC(=O)N2c3ccccc3N=C(c3ccc4c(c3)OCO4)C2C(=O)NCc2ccccc2)cc1 (stereo not given)	-1.2	-2.9	3.3	2.2	3.5	2.2
O=C(NCC(=O)N(Cc1ccccc1)C(C(=O)NC1CCCC1)c1cccnc1)c1ccco1 (stereo not given)	8.3	2.0	1.5	-6.2	18.0*	6.4
Cc1ccc(S(=O)(=O)N2CCC(=O)N(CCOC(=O)Nc3cccc(Cl)c3)CC2)cc1	30.2*	-0.4	9.7	12.4	9.3	-86.0
Cc1ccc(-c2nc3c(Cl)cc(C(F)(F)F)cn3c2Cc2ccsc2)cc1	-2.9	7.0	-1.9	-0.3	-0.4	8.4
c1cc2c(cc1C1=NNC(=NC3CC3)SC1)OCCO2	-30.3	-8.1	0.9	-15.4	1.9	99.7*
COC(=O)C[C@@H]1CC[C@H](NC(=O)c2cnccn2)[C@@H](CO)O1	1.5	-10.8	1.2	2.3	-2.7	-8.5
CCN(CC)CCC#CC(O)(c1ccccc1)c1ccccc1	-18.2	84.2*	0.4	-7.8	-18.3	98.9*
